Results: publication PMC3694426 (Clinical cancer research : an official journal of the …, 2013)
Marks after values point to notes of the source that are not given here.

Legend:
[1] = test system: SCLC tumors; conditions: cited from earlier work
[2] = test system: Gli-1 mRNA; experiment: pharmacodynamics: Gli-1 expression in skin and tumor biopsies; format: in vivo, human
Method in brief: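 Normal skin was biopsied before treatment and 3 weeks into cycle 1 of once-daily oral dosing. RNA was extracted and Gli-1 mRNA measured by RT-PCR. In the biopsy cohort, accessible tumours were sampled at the same time points (baseline cycle 1 day −7; cycle 1 day 22). Gli-1 IHC scored stromal versus epithelial nuclear staining.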

[3] = test system: B837Tx medulloblastoma allograft; conditions: oral administration; cited from earlier work
[4] = plasma pharmacokinetics in patients; format: in vivo, human; conditions: for CL/F: day 22 of cycle 1, plasma, arithmetic mean (CV%); for half-life: in vivo
[5] = test system: pancreatic tumor model with elevated Shh (sonic hedgehog) expression; conditions: stated in introduction; cited from earlier work
[6] = molecular target: Smo receptor; conditions: read-out: IC50, binding to the Smo receptor; stated in introduction; cited from earlier work
[7] = test system: basal cell carcinoma (BCC); experiment: antitumor activity in patients with BCC; format: in vivo, human
Method in brief: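 Oral test compound, once daily in 28-day cycles, given as an outpatient, preceded by a single dose 7 days before cycle 1. BCC patients were dosed at 130 or 160 mg. Evaluable meant more than one dose plus a post-baseline clinical or RECIST 1.0 assessment. Treatment continued until progression, unacceptable adverse events or withdrawal.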

[8] = 28 evaluable vismodegib-naïve BCC patients

CC1=C2C[C@H]3[C@@H](CC[C@@H]4C[C@H](NS(C)(=O)=O)CC[C@@]43C)[C@@H]2CC[C@@]2(C1)O[C@@H]1C[C@H](C)CN[C@H]1[C@H]2C [IPI-926]
regrowth of SCLC tumors following chemotherapy [1]: delays regrowth | patients with a decrease in Gli-1 transcript level in normal skin biopsies ([2]; 48 of 65 patients, after 21 days of treatment): 74% | Gli-1 transcript reduction in stroma (LCM quantitative RT-PCR) ([2]; rectal adenocarcinoma patient biopsy, cycle 1, day 22 vs baseline): about 7 fold | Gli-1 stromal staining (IHC) ([2]; rectal adenocarcinoma posttreatment biopsy, cycle 1, day 22): reduced Gli-1 stromal staining | inhibition of HhP activity (downregulation of Gli1 mRNA) [3]: dose-dependent inhibition of HhP activity | survival of mice bearing orthotopically implanted tumors [3]: significant prolongation of survival | CL/F ([4]; 20 mg QD oral (n = 1)): 111 (NC) L/h | CL/F ([4]; 30 mg QD oral (n = 1)): 59.0 (NC) L/h | CL/F ([4]; 40 mg QD oral (n = 1)): 50.0 (NC) L/h | CL/F ([4]; 60 mg QD oral (n = 1)): 28.6 (NC) L/h | CL/F ([4]; 130 mg QD oral, n = 4): 23.0 (36.0) ^b L/h | CL/F ([4]; 160 mg QD oral (n = 4)): 21.2 (38.5) L/h | CL/F ([4]; 180 mg QD oral (n = 1)): 14.0 (NC) L/h | CL/F ([4]; 200 mg QD oral (n = 1)): 13.3 (NC) L/h | CL/F ([4]; 210 mg QD oral (n = 5)): 20.6 (35.5) L/h | mean oral clearance (CL/F) ([4]; 130-mg dose level, expanded phases): 27.4 L/h | mean oral clearance (CL/F) ([4]; 160-mg dose level, expanded phases): 20.1 L/h | half-life ([4]; human, po): 20 to 40 h | half-life ([4]; human, po, 130 mg): 19.3 h | half-life ([4]; human, po, 160 mg): 17.3 h | half-life ([4]; human, po, 180 mg): 16.1 h | half-life ([4]; human, po, 200 mg): 12.7 h | Tmax ([4]; human, plasma, po, Tmax (slow absorption), overall summary, patients): 2 to 8 h | dose dependence of mean AUC0–24 and Cmax ([4]; single and multiple doses of 130 to 160 mg, expanded phases): dose-proportional manner | Shh signaling in surrounding stromal tissue (Gli1 mRNA) [5]: inhibited Shh signaling | tumor growth [5]: slows tumor growth | IC50 [6]: 1.4 nM | complete response (CR) [7, 8]: 2 patients | partial response (PR) [7, 8]: 6 patients | patients with objective response [7, 8]: Eight | patients showing a response ([7]; HhP inhibitor-naïve evaluable BCC patients, doses ≥130 mg): 8 of 28 | difference in efficacy between the 130- and 160-mg dose levels ([7]; full BCC cohort (N = 39)): no apparent difference in efficacy | objective responses ([7]; nine BCC patients previously treated with vismodegib): no objective responses
